Source: ChEMBL document CHEMBL4270513, “Replacement of Arg with Nle and modified D-Phe in the core sequence of MSHs, Ac-His-D-Phe-Arg-Trp-NH2, leads to hMC1R selectivity and pigmentation” (Eur J Med Chem, 2018)
Square brackets hold non-standard residues; d marks the D form. Peptide text beside a SMILES is read from it. Nle = CCCC[C@H](N)C(=O)O

What follows are molecules tested against T1, Melanocortin receptor 4 (Homo sapiens, UniProt P32245) (assay: Agonist activity at human MC4R expressed in HEK293 cells after 3 mins by cAMP assay).
T1 sequence (P32245 whole entry): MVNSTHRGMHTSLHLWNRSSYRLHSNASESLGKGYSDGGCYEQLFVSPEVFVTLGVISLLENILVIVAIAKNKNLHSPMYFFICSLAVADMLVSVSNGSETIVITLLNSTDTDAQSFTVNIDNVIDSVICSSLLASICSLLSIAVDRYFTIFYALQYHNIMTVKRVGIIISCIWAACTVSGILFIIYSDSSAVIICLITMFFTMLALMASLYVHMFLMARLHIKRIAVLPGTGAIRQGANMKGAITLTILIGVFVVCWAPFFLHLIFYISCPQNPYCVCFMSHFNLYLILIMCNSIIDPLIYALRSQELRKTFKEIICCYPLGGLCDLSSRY
Format: functional, cell-based
`CCCC[C@H](NC(=O)[C@@H](Cc1ccccc1)NC(=O)[C@H](Cc1cnc[nH]1)NC(C)=O)C(=O)N[C@@H](Cc1c[nH]c2ccccc12)C(N)=O` (Ac-H[dF][Nle]W-NH2) gave an EC50 of 928 nM.

What follows are molecules tested against T1, Melanocortin receptor 4 (assay: Displacement of [125I]-[Nle4,d-Phe7]-alpha-MSH from human MC4R expressed in HEK293 cells after 40 mins by gamma counting analysis).
Format: cell-based
Molecule `CCCC[C@H](NC(=O)[C@@H](Cc1ccccc1)NC(=O)[C@H](Cc1cnc[nH]1)NC(C)=O)C(=O)N[C@@H](Cc1c[nH]c2ccccc12)C(N)=O` (Ac-H[dF][Nle]W-NH2) has an IC50 of 65 nM.

The molecules below were run against T2, Melanocortin receptor 3 (Homo sapiens, UniProt P41968) (assay: Displacement of [125I]-[Nle4,d-Phe7]-alpha-MSH from human MC3R expressed in HEK293 cells after 40 mins by gamma counting analysis).
T2 sequence (P41968 whole entry): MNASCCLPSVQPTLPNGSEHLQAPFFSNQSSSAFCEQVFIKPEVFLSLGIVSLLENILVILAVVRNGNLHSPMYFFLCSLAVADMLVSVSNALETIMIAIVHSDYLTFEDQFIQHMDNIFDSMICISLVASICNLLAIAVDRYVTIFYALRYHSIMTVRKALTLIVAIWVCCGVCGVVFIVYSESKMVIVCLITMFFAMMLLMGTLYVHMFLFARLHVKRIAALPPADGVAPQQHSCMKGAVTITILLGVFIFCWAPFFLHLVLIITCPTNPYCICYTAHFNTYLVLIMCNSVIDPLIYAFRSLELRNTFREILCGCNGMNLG
Format: cell-based
For `CCCC[C@H](NC(=O)[C@@H](Cc1ccccc1)NC(=O)[C@H](Cc1cnc[nH]1)NC(C)=O)C(=O)N[C@@H](Cc1c[nH]c2ccccc12)C(N)=O` (Ac-H[dF][Nle]W-NH2), the IC50 was greater than 1000 nM.

Each molecule was assayed against T2, Melanocortin receptor 3 (assay: Agonist activity at human MC3R expressed in HEK293 cells at 10 uM after 3 mins by cAMP assay relative to MT-2).
Format: functional, cell-based
Method in brief: (§1)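 cAMP produced at a single 10 μM peptide concentration, expressed as % of the response to MT-II run as control; 0% accumulation reported as no activity.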
In the case of `CCCC[C@H](NC(=O)[C@@H](Cc1ccccc1)NC(=O)[C@H](Cc1cnc[nH]1)NC(C)=O)C(=O)N[C@@H](Cc1c[nH]c2ccccc12)C(N)=O` (Ac-H[dF][Nle]W-NH2), the Activity is reported as 100%.

The molecules below were run against T3, Melanocyte-stimulating hormone receptor (Homo sapiens, UniProt Q01726) (assay: Agonist activity at human MC1R expressed in HEK293 cells after 3 mins by cAMP assay).
Format: functional, cell-based
Target sequence in this assay (Q01726 whole entry): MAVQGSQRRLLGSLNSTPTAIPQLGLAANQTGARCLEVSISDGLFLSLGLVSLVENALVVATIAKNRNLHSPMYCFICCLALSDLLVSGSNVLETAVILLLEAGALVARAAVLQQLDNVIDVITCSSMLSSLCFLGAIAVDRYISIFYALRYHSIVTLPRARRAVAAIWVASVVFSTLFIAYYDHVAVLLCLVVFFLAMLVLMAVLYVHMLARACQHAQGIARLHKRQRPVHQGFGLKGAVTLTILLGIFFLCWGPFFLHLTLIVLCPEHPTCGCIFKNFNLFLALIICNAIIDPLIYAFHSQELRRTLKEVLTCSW
Molecule `CCCC[C@H](NC(=O)[C@@H](Cc1ccccc1)NC(=O)[C@H](Cc1cnc[nH]1)NC(C)=O)C(=O)N[C@@H](Cc1c[nH]c2ccccc12)C(N)=O` (Ac-H[dF][Nle]W-NH2) has an EC50 of 52 nM.

What follows are molecules tested against T2, Melanocortin receptor 3 (assay: Displacement of [125I]-[Nle4,d-Phe7]-alpha-MSH from human MC3R expressed in HEK293 cells at 10 uM after 40 mins by gamma counting analysis relative to control).
Format: cell-based
Method in brief: (§2)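 Binding efficiency = maximal % displacement of [125I]-NDP-α-MSH observed at 10 μM peptide; 0% displacement at 10 μM scored as no binding.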
`CCCC[C@H](NC(=O)[C@@H](Cc1ccccc1)NC(=O)[C@H](Cc1cnc[nH]1)NC(C)=O)C(=O)N[C@@H](Cc1c[nH]c2ccccc12)C(N)=O` (Ac-H[dF][Nle]W-NH2) gave a %max of 15%.

Each molecule was assayed against T3, Melanocyte-stimulating hormone receptor (assay: Displacement of [125I]-[Nle4,d-Phe7]-alpha-MSH from human MC1R expressed in HEK293 cells at 10 uM after 40 mins by gamma counting analysis relative to control).
Format: cell-based
Method in brief: as §2
Target sequence in this assay (Q01726 whole entry, looked up): as the sequence (Q01726 whole entry) above
Molecule `CCCC[C@H](NC(=O)[C@@H](Cc1ccccc1)NC(=O)[C@H](Cc1cnc[nH]1)NC(C)=O)C(=O)N[C@@H](Cc1c[nH]c2ccccc12)C(N)=O` (Ac-H[dF][Nle]W-NH2) has a %max of 42%.

The molecules below were run against T4, Melanocortin receptor 5 (Homo sapiens, UniProt P33032) (assay: Agonist activity at human MC5R expressed in HEK293 cells at 10 uM after 3 mins by cAMP assay relative to MT-2).
T4 sequence (P33032 whole entry): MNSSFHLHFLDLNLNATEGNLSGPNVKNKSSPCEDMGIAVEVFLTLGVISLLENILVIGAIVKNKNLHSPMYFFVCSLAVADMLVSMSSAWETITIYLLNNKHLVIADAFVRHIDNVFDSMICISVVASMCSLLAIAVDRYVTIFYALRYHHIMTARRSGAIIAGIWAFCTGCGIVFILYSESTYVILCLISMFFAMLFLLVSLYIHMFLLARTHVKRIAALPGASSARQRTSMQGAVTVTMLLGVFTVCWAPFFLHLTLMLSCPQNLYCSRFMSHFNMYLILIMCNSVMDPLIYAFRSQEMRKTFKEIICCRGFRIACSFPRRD
Format: functional, cell-based
Method in brief: as §1
`CCCC[C@H](NC(=O)[C@@H](Cc1ccccc1)NC(=O)[C@H](Cc1cnc[nH]1)NC(C)=O)C(=O)N[C@@H](Cc1c[nH]c2ccccc12)C(N)=O` (Ac-H[dF][Nle]W-NH2) was tested, and the Activity was 48%.

Each molecule was assayed against T4, Melanocortin receptor 5 (assay: Agonist activity at human MC5R expressed in HEK293 cells after 3 mins by cAMP assay).
Format: functional, cell-based
Work on `CCCC[C@H](NC(=O)[C@@H](Cc1ccccc1)NC(=O)[C@H](Cc1cnc[nH]1)NC(C)=O)C(=O)N[C@@H](Cc1c[nH]c2ccccc12)C(N)=O` (Ac-H[dF][Nle]W-NH2) yielded an EC50 of 37 nM.

These molecules were tested against T3, Melanocyte-stimulating hormone receptor (assay: Agonist activity at human MC1R expressed in HEK293 cells at 10 uM after 3 mins by cAMP assay relative to MT-2).
Format: functional, cell-based
Method in brief: as §1
Target sequence in this assay (Q01726 whole entry, looked up): as the sequence (Q01726 whole entry) above
Work on `CCCC[C@H](NC(=O)[C@@H](Cc1ccccc1)NC(=O)[C@H](Cc1cnc[nH]1)NC(C)=O)C(=O)N[C@@H](Cc1c[nH]c2ccccc12)C(N)=O` (Ac-H[dF][Nle]W-NH2) yielded an Activity of 100%.

The molecules below were run against T4, Melanocortin receptor 5 (assay: Displacement of [125I]-[Nle4,d-Phe7]-alpha-MSH from human MC5R expressed in HEK293 cells at 10 uM after 40 mins by gamma counting analysis relative to control).
Format: cell-based
Method in brief: as §2
With `CCCC[C@H](NC(=O)[C@@H](Cc1ccccc1)NC(=O)[C@H](Cc1cnc[nH]1)NC(C)=O)C(=O)N[C@@H](Cc1c[nH]c2ccccc12)C(N)=O` (Ac-H[dF][Nle]W-NH2) the %max was 44%.

These molecules were tested against T4, Melanocortin receptor 5 (assay: Displacement of [125I]-[Nle4,d-Phe7]-alpha-MSH from human MC5R expressed in HEK293 cells after 40 mins by gamma counting analysis).
Format: cell-based
For `CCCC[C@H](NC(=O)[C@@H](Cc1ccccc1)NC(=O)[C@H](Cc1cnc[nH]1)NC(C)=O)C(=O)N[C@@H](Cc1c[nH]c2ccccc12)C(N)=O` (Ac-H[dF][Nle]W-NH2), the IC50 was 46 nM.

Each molecule was assayed against T2, Melanocortin receptor 3 (assay: Agonist activity at human MC3R expressed in HEK293 cells after 3 mins by cAMP assay).
Format: functional, cell-based
`CCCC[C@H](NC(=O)[C@@H](Cc1ccccc1)NC(=O)[C@H](Cc1cnc[nH]1)NC(C)=O)C(=O)N[C@@H](Cc1c[nH]c2ccccc12)C(N)=O` (Ac-H[dF][Nle]W-NH2) showed an EC50 of 120 nM.

The molecules below were run against T3, Melanocyte-stimulating hormone receptor (assay: Displacement of [125I]-[Nle4,d-Phe7]-alpha-MSH from human MC1R expressed in HEK293 cells after 40 mins by gamma counting analysis).
Format: cell-based
Target sequence in this assay (Q01726 whole entry): as above
Work on `CCCC[C@H](NC(=O)[C@@H](Cc1ccccc1)NC(=O)[C@H](Cc1cnc[nH]1)NC(C)=O)C(=O)N[C@@H](Cc1c[nH]c2ccccc12)C(N)=O` (Ac-H[dF][Nle]W-NH2) yielded an IC50 of 50 nM.
